Laboratory results taken from ChEMBL document CHEMBL1123580, “Synthesis and biological properties of side-chain-modified bleomycins” (1987).

Assays:
B16 [1] = experiment: Effect on the survival of mouse B16 melanoma cells was determined at a dose of 100 ug/mL in vitro; assay type: functional; conditions: read-out: Survival
Procedure, shortened: (§1)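 B16 mouse melanoma cells from log-phase cultures seeded at 5 × 10^4 cells/mL in Dulbecco's modified Eagle medium with 10% newborn calf serum; after 24 h, exposed to agent (10 or 100 µg/mL) for 21 h, washed twice, fresh medium. Cells trypsinized and counted 48 h after start of incubation; viability by Trypan blue exclusion. Survival = T/C × 100 versus untreated control; mean of three samples.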

B16 [2] = experiment: Effect on the survival of mouse B16 melanoma cells was determined at a dose of 10 ug/mL in vitro; assay type: functional; conditions: read-out: Survival; procedure, shortened: as §1

Structure (SMILES)	viability at 100 µg/mL (B16 [1]) [%]	viability at 10 µg/mL (B16 [2]) [%]
Cc1c(N)nc(C(CC(N)=O)NCC(N)C(N)=O)nc1C(=O)NC(C(=O)NC(C)C(O)C(C)C(=O)NC(C(=O)NCCc1nc(-c2nc(C(=O)NCCC[S+](C)CC(=O)Nc3ccc([N+](=O)[O-])cc3)cs2)cs1)C(C)O)C(O[C@@H]1O[C@@H](CO)[C@@H](O)[C@@H](O)[C@@H]1O[C@H]1O[C@H](CO)[C@@H](O)[C@@H](OC(N)=O)[C@@H]1O)c1c[nH]cn1 (some centres not stated)	30	46
Cc1c(N)nc(C(CC(N)=O)NCC(N)C(N)=O)nc1C(=O)NC(C(=O)NC(C)C(O)C(C)C(=O)NC(C(=O)NCCc1nc(-c2nc(C(=O)NCCC[S+](C)CC(=O)N3CCCC3)cs2)cs1)C(C)O)C(O[C@@H]1O[C@@H](CO)[C@@H](O)[C@@H](O)[C@@H]1O[C@H]1O[C@H](CO)[C@@H](O)[C@@H](OC(N)=O)[C@@H]1O)c1c[nH]cn1 (some centres not stated)	29	35
Cc1c(N)nc(C(CC(N)=O)NCC(N)C(N)=O)nc1C(=O)NC(C(=O)NC(C)C(O)C(C)C(=O)NC(C(=O)NCCc1nc(-c2nc(C(=O)NCCC[S+](C)CC(=O)N3CCOCC3)cs2)cs1)C(C)O)C(O[C@@H]1O[C@@H](CO)[C@@H](O)[C@@H](O)[C@@H]1O[C@H]1O[C@H](CO)[C@@H](O)[C@@H](OC(N)=O)[C@@H]1O)c1c[nH]cn1 (some centres not stated)	28	51
Cc1c(N)nc(C(CC(N)=O)NCC(N)C(N)=O)nc1C(=O)NC(C(=O)NC(C)C(O)C(C)C(=O)NC(C(=O)NCCc1nc(-c2nc(C(=O)NCCC[S+](C)CC(=O)Nc3ccc4ccccc4c3)cs2)cs1)C(C)O)C(O[C@@H]1O[C@@H](CO)[C@@H](O)[C@@H](O)[C@@H]1O[C@H]1O[C@H](CO)[C@@H](O)[C@@H](OC(N)=O)[C@@H]1O)c1c[nH]cn1 (some centres not stated)	32	48
Cc1c(N)nc(C(CC(N)=O)NCC(N)C(N)=O)nc1C(=O)NC(C(=O)NC(C)C(O)C(C)C(=O)NC(C(=O)NCCc1nc(-c2nc(C(=O)NCCC[S+](C)CC(N)=O)cs2)cs1)C(C)O)C(O[C@@H]1O[C@H](CO)[C@H](O)[C@@H](O)[C@@H]1O[C@H]1O[C@@H](CO)[C@@H](O)[C@H](OC(N)=O)[C@H]1O)c1c[nH]cn1 (some centres not stated)	21	38
Cc1c(N)nc(C(CC(N)=O)NCC(N)C(N)=O)nc1C(=O)NC(C(=O)NC(C)C(O)C(C)C(=O)NC(C(=O)NCCc1nc(-c2nc(C(=O)NCCC[S+](C)CC(=O)Nc3ccccc3)cs2)cs1)C(C)O)C(O[C@@H]1O[C@@H](CO)[C@@H](O)[C@@H](O)[C@@H]1O[C@H]1O[C@H](CO)[C@@H](O)[C@@H](OC(N)=O)[C@@H]1O)c1c[nH]cn1 (some centres not stated)	27	45
COc1ccc(NC(=O)C[S+](C)CCCNC(=O)c2csc(-c3csc(CCNC(=O)C(NC(=O)C(C)C(O)C(C)NC(=O)C(NC(=O)c4nc(C(CC(N)=O)NCC(N)C(N)=O)nc(N)c4C)C(O[C@@H]4O[C@@H](CO)[C@@H](O)[C@@H](O)[C@@H]4O[C@H]4O[C@H](CO)[C@@H](O)[C@@H](OC(N)=O)[C@@H]4O)c4c[nH]cn4)C(C)O)n3)n2)cc1 (some centres not stated)	28	40
CCOC(=O)C[S+](C)CCCNC(=O)c1csc(-c2csc(CCNC(=O)C(NC(=O)C(C)C(O)C(C)NC(=O)C(NC(=O)c3nc(C(CC(N)=O)NCC(N)C(N)=O)nc(N)c3C)C(O[C@@H]3O[C@@H](CO)[C@@H](O)[C@@H](O)[C@@H]3O[C@H]3O[C@H](CO)[C@@H](O)[C@@H](OC(N)=O)[C@@H]3O)c3c[nH]cn3)C(C)O)n2)n1 (some centres not stated)	27	43
Cc1c(N)nc(C(CC(N)=O)NCC(N)C(N)=O)nc1C(=O)NC(C(=O)NC(C)C(O)C(C)C(=O)NC(C(=O)NCCc1nc(-c2nc(C(=O)NCCC[S+](C)CC(=O)NC3CC3)cs2)cs1)C(C)O)C(O[C@@H]1O[C@@H](CO)[C@@H](O)[C@@H](O)[C@@H]1O[C@H]1O[C@H](CO)[C@@H](O)[C@@H](OC(N)=O)[C@@H]1O)c1c[nH]cn1 (some centres not stated)	28	38
Cc1c(N)nc(C(CC(N)=O)NCC(N)C(N)=O)nc1C(=O)NC(C(=O)NC(C)C(O)C(C)C(=O)NC(C(=O)NCCc1nc(-c2nc(C(=O)NCCC[S+](C)CC(=O)NC(C)C)cs2)cs1)C(C)O)C(O[C@@H]1O[C@H](CO)[C@@H](O)[C@@H](O)C1OC1O[C@@H](CO)C(O)[C@@H](OC(N)=O)[C@@H]1O)c1c[nH]cn1 (some centres not stated)	23	41
Cc1c(N)nc([C@H](CC(N)=O)NC[C@H](N)C(N)=O)nc1C(=O)N[C@H](C(=O)N[C@H](C)[C@@H](O)[C@H](C)C(=O)N[C@H](C(=O)NCCc1nc(-c2nc(C(=O)NCCC[S+](C)C)cs2)cs1)[C@@H](C)O)[C@@H](O[C@@H]1O[C@@H](CO)[C@@H](O)[C@H](O)[C@@H]1O[C@H]1O[C@H](CO)[C@@H](O)[C@H](OC(N)=O)[C@@H]1O)c1c[nH]cn1 [BLEOMYCIN A2]	28	39
